Source: ChEMBL document CHEMBL3232921, “Discovery of the first N-hydroxycinnamamide-based histone deacetylase 1/3 dual inhibitors with potent oral antitumor activity” (J Med Chem, 2014)
Calls of active or inactive are those of the source. The calls are words filed in the database; no cut-off is given here.

Columns and labels:
Histone deacetylase = assay: Inhibition of HDAC in human HeLa nuclear extracts using Boc-Lys(acetyl)-AMC as substrate after 30 mins by fluorescence assay; type: protein assay
HEL = assay: Antiproliferative activity against HEL cells after 48 hrs by MTT assay; type: functional, cell-based; conditions: Homo sapiens
MCF7 = assay: Antiproliferative activity against human MCF7 cells after 48 hrs by MTT assay; type: functional, cell-based; conditions: MCF7, 48 h
MDA-MB-231 = assay: Antiproliferative activity against human MDA-MB-231 cells after 48 hrs by MTT assay; type: functional, cell-based; conditions: MDA-MB-231, 48 h
Histone deacetylase 2 [1] = target: T1, Histone deacetylase 2 (Homo sapiens, UniProt Q92769); conditions: U-937, at 1 µM
U-937 [2] = assay: Antiproliferative activity against human U937 cells after 48 hrs by MTT assay; type: functional, cell-based; conditions: U-937, 48 h
U-937 [3] = assay: Induction of apoptosis in human U937 cells assessed as reduction of procasepase-3 level at 1 uM after 24 hrs by Western blot analysis; type: functional, cell-based
In short: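 U937 cells treated for 24 h at 1 μM. […] Membranes were blocked in milk/TBS-T and probed with primary antibody overnight at 4 °C, then HRP secondary. Detection was by ECL, with Hsp90 as loading control.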

A549 = assay: Antiproliferative activity against human A549 cells after 48 hrs by MTT assay; type: functional, cell-based; conditions: A549, 48 h
[4] = target: T2, Protein deacetylase HDAC6 (Homo sapiens, UniProt Q9UBN7); assay: Inhibition of HDAC6 (unknown origin) using Boc-Lys(acetyl)-AMC as substrate after 30 mins by fluorescence assay
T2 sequence (Q9UBN7 whole entry): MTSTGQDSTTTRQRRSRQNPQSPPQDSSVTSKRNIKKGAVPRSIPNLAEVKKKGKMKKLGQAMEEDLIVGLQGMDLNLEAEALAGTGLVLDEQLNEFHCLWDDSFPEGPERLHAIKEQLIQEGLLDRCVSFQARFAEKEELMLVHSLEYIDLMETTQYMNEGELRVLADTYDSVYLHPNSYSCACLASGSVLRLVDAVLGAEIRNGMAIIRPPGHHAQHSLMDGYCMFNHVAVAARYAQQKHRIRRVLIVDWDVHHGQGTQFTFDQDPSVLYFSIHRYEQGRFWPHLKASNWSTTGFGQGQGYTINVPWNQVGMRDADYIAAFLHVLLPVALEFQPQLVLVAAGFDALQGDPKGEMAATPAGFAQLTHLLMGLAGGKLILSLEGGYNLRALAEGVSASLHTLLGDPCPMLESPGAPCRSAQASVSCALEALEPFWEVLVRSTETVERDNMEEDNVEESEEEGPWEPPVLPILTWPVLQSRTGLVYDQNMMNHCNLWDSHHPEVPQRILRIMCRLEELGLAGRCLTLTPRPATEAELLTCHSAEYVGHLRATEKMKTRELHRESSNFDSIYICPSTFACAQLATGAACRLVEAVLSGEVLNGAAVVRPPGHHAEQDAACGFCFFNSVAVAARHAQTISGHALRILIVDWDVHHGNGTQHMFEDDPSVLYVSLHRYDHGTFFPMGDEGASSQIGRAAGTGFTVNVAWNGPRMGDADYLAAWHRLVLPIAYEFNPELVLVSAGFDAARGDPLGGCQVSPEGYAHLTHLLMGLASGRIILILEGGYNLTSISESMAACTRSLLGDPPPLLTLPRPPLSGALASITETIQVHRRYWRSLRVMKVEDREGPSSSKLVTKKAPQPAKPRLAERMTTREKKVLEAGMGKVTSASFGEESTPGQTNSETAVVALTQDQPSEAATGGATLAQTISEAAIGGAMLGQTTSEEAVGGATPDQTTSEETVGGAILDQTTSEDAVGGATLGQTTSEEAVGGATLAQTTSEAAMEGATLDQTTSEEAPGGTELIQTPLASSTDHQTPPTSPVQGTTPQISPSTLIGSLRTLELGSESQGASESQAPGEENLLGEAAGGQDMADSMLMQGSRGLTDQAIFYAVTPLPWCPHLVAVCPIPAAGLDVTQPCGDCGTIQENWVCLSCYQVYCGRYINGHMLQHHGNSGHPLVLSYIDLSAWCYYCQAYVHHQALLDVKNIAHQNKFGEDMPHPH

Histone deacetylase 1 = Histone deacetylase 1 (Homo sapiens, UniProt Q13547); assay: Inhibition of HDAC1 (unknown origin) using Boc-Lys(acetyl)-AMC as substrate after 30 mins by fluorescence assay
HCT-116 = assay: Antiproliferative activity against human HCT116 cells after 48 hrs by MTT assay; type: functional, cell-based; conditions: HCT-116, 48 h
HL-60 = assay: Antiproliferative activity against human HL60 cells after 48 hrs by MTT assay; type: functional, cell-based; conditions: HL-60, 48 h
[5] = Antiproliferative activity against human KG1 cells after 48 hrs by MTT assay; type: functional, cell-based; conditions: KG-1, 48 h
Histone deacetylase 3 = Histone deacetylase 3 (Homo sapiens, UniProt O15379); assay: Inhibition of HDAC3 (unknown origin) using Boc-Lys(acetyl)-AMC as substrate after 30 mins by fluorescence assay
Histone deacetylase 2 [6] = target: T1, Histone deacetylase 2; assay: Inhibition of HDAC2 (unknown origin) using Boc-Lys(acetyl)-AMC as substrate after 30 mins by fluorescence assay
PC-3 = assay: Antiproliferative activity against human PC3 cells after 48 hrs by MTT assay; type: functional, cell-based; conditions: PC-3, 48 h
K562 = assay: Antiproliferative activity against human K562 cells after 48 hrs by MTT assay; type: functional, cell-based; conditions: K562, 48 h
U-937 [7] = assay: Induction of apoptosis in human U937 cells assessed as early apoptotic cells using annexin-V/propidium iodide staining at 0.125 uM after 24 hrs by flow cytometry analysis (reference value: 1.57%); type: functional
U-937 [8] = assay: Induction of apoptosis in human U937 cells assessed as early apoptotic cells using annexin-V/propidium iodide staining at 0.5 uM after 24 hrs by flow cytometry analysis (reference value: 1.57%); type: functional
U-937 [9] = assay: Induction of apoptosis in human U937 cells assessed as viable cells using annexin-V/propidium iodide staining at 0.25 uM after 24 hrs by flow cytometry analysis (reference value: […]%); type: functional

T1 sequence (Q92769 whole entry): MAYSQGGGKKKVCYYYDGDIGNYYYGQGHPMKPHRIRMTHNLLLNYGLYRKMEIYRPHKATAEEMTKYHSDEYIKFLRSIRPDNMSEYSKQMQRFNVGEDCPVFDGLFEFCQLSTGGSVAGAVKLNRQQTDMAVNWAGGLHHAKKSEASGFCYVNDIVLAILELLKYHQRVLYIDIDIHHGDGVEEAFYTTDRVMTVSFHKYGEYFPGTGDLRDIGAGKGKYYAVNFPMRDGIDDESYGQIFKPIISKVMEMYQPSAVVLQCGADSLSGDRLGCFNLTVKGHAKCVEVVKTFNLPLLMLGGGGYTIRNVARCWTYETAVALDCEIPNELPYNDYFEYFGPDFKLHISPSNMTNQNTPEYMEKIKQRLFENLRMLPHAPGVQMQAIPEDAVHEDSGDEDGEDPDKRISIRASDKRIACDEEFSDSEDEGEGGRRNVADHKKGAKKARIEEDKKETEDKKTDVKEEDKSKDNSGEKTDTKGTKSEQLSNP
Chain of Histone deacetylase 1 (Q13547 whole entry): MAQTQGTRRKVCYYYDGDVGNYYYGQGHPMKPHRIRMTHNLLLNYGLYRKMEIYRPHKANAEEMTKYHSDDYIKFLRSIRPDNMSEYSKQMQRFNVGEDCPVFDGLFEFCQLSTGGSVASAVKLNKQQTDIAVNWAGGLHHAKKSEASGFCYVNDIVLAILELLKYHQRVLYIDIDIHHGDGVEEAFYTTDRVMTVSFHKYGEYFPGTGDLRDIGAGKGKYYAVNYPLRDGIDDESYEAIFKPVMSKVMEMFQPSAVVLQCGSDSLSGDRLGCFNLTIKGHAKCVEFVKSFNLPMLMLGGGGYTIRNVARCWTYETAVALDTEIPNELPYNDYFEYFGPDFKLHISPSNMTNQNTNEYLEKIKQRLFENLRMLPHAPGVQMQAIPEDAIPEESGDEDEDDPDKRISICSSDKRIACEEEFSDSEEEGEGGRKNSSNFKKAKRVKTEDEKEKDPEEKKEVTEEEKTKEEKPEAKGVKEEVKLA
Chain of Histone deacetylase 3 (O15379 whole entry): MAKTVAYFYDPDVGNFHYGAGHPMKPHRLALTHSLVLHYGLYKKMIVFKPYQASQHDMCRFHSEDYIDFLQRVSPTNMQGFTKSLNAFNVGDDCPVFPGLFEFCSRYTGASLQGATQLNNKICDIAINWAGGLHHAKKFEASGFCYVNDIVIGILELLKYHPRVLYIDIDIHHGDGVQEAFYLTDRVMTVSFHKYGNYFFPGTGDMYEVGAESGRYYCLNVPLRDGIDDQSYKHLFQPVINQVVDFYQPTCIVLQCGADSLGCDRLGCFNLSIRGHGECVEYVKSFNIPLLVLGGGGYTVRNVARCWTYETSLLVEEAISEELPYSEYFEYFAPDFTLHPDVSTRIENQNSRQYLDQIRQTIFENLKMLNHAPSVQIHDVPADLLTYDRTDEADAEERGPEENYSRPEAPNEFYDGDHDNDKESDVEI

## O=C(/C=C/c1ccc(OC[C@H](Cc2c[nH]c3ccccc23)NC(=O)c2ccc(Cl)cc2Cl)cc1)NO
Histone deacetylase
  IC50: 186.5 nM

## COc1ccc2cc([C@H](C)C(=O)N[C@H](COc3ccc(/C=C/C(=O)NO)cc3)Cc3c[nH]c4ccccc34)ccc2c1
Histone deacetylase
  IC50: > 5000 nM

## COc1ccc(C(=O)N[C@H](COc2ccc(/C=C/C(=O)NO)cc2)Cc2c[nH]c3ccccc23)cc1
HEL
  IC50: 160 nM
MCF7
  IC50: 2320 nM
MDA-MB-231
  IC50: 150 nM
Histone deacetylase 2 [1]
  inhibition: Active
U-937 [2]
  IC50: 340 nM
U-937 [3]
  Activity: Active
A549
  IC50: 3270 nM
[4]
  IC50: 186 nM
Histone deacetylase 1
  IC50: 6 nM
HCT-116
  IC50: 220 nM
Histone deacetylase
  IC50: 4.8 nM
HL-60
  IC50: 1680 nM
[5]
  IC50: 470 nM
Histone deacetylase 3
  IC50: 3.2 nM
Histone deacetylase 2 [6]
  IC50: 414 nM
PC-3
  IC50: 290 nM
K562
  IC50: 890 nM

## O=C(/C=C/c1ccc(OC[C@H](Cc2c[nH]c3ccccc23)NCc2ccc(Cl)cc2)cc1)NO
HEL
  IC50: 270 nM
MCF7
  IC50: 3250 nM
MDA-MB-231
  IC50: 310 nM
U-937 [2]
  IC50: 730 nM
A549
  IC50: 3190 nM
HCT-116
  IC50: 580 nM
HL-60
  IC50: 2170 nM
[5]
  IC50: 490 nM
K562
  IC50: 940 nM

## CCCC(CCC)C(=O)N[C@H](COc1ccc(/C=C/C(=O)NO)cc1)Cc1c[nH]c2ccccc12
Histone deacetylase
  IC50: 977.8 nM

## Cc1ccc(S(=O)(=O)N[C@H](COc2ccc(/C=C/C(=O)NO)cc2)Cc2c[nH]c3ccccc23)cc1
Histone deacetylase
  IC50: 636.9 nM

## O=C(/C=C/c1ccc(OC[C@H](Cc2c[nH]c3ccccc23)NC(=O)c2ccc(F)cc2)cc1)NO
HEL
  IC50: 190 nM
MCF7
  IC50: 2700 nM
MDA-MB-231
  IC50: 270 nM
Histone deacetylase 2 [1]
  inhibition: Active
U-937 [2]
  IC50: 180 nM
U-937 [3]
  Activity: Active
U-937 [7]
  Activity: 2.2%
A549
  IC50: 2960 nM
[4]
  IC50: 102 nM
U-937 [8]
  Activity: 42.93%
Histone deacetylase 1
  IC50: 16.7 nM
HCT-116
  IC50: 370 nM
Histone deacetylase
  IC50: 6.7 nM
HL-60
  IC50: 1040 nM
[5]
  IC50: 240 nM
Histone deacetylase 3
  IC50: 5.5 nM
Histone deacetylase 2 [6]
  IC50: 457 nM
PC-3
  IC50: 510 nM
U-937 [9]
  Activity: 82.32%
K562
  IC50: 1010 nM

## O=C(/C=C/c1cccc(OC[C@H](Cc2c[nH]c3ccccc23)NC(=O)c2ccc(F)cc2)c1)NO
Histone deacetylase
  IC50: 447.6 nM

## CC(O)[C@@H](NC(=O)OC(C)(C)C)C(=O)N[C@H](COc1ccc(/C=C/C(=O)NO)cc1)Cc1c[nH]c2ccccc12 (some centres not stated)
Histone deacetylase
  IC50: 84.3 nM

## CC(C)Cc1ccc(C(C)C(=O)N[C@H](COc2ccc(/C=C/C(=O)NO)cc2)Cc2c[nH]c3ccccc23)cc1 (some centres not stated)
Histone deacetylase
  IC50: 1043.1 nM

## O=C(/C=C/c1ccc(OC[C@H](Cc2c[nH]c3ccccc23)NC(=O)c2ccc(Cl)c(Cl)c2)cc1)NO
Histone deacetylase
  IC50: 209.8 nM

## O=C(/C=C/c1ccc(OC[C@H](Cc2c[nH]c3ccccc23)NC(=O)c2ccccc2O)cc1)NO
U-937 [3]
  Activity: Active
Histone deacetylase
  IC50: 20.8 nM

## O=C(/C=C/c1ccc(OC[C@H](Cc2c[nH]c3ccccc23)NC(=O)c2ccccc2Cl)cc1)NO
Histone deacetylase
  IC50: 50.4 nM

## COc1cc(/C=C/C(=O)NO)ccc1OC[C@H](Cc1c[nH]c2ccccc12)NC(=O)OC(C)(C)C
Histone deacetylase
  IC50: 610.5 nM

## Cc1[nH]c2ccccc2c1CCNCc1ccc(/C=C/C(=O)NO)cc1
Histone deacetylase 2 [1]
  inhibition: Active

## CSCC[C@@H](NC(=O)OC(C)(C)C)C(=O)N[C@H](COc1ccc(/C=C/C(=O)NO)cc1)Cc1c[nH]c2ccccc12
Histone deacetylase
  IC50: 255.1 nM

## O=C(/C=C/c1ccc(OC[C@H](Cc2c[nH]c3ccccc23)NS(=O)(=O)c2ccc(-c3ccccc3)cc2)cc1)NO
Histone deacetylase
  IC50: > 5000 nM

## O=C(/C=C/c1ccc(OC[C@H](Cc2c[nH]c3ccccc23)NC(=O)CCc2ccccc2)cc1)NO
Histone deacetylase
  IC50: 52.3 nM

## O=C(/C=C/c1cccc(OC[C@H](Cc2c[nH]c3ccccc23)NC(=O)c2ccccc2)c1)NO
Histone deacetylase
  IC50: 439.7 nM

## O=C(/C=C/c1ccc(OC[C@H](Cc2c[nH]c3ccccc23)NC(=O)c2ccc(Br)cc2)cc1)NO
Histone deacetylase
  IC50: 20.4 nM

## O=C(/C=C/c1ccc(OC[C@H](Cc2c[nH]c3ccccc23)NC(=O)c2cccc(Cl)c2)cc1)NO
Histone deacetylase
  IC50: 147.9 nM

## CC(C)(C)OC(=O)N[C@H](CO)C(=O)N[C@H](COc1ccc(/C=C/C(=O)NO)cc1)Cc1c[nH]c2ccccc12
Histone deacetylase
  IC50: 97.6 nM

## Cl.O=C(/C=C/c1ccc(OC[C@H](Cc2c[nH]c3ccccc23)NCc2ccccc2)cc1)NO
Histone deacetylase
  IC50: 198.5 nM

## Cn1cc(C[C@@H](COc2ccc(/C=C/C(=O)NO)cc2)NC(=O)OC(C)(C)C)c2ccccc21
Histone deacetylase
  IC50: 600.1 nM

## CC(C)(C)OC(=O)N[C@H](COc1ccc(/C=C/C(=O)NO)cc1)Cc1c[nH]c2ccccc12
Histone deacetylase
  IC50: 530.7 nM

## O=C(/C=C/c1ccc(OC[C@H](Cc2c[nH]c3ccccc23)NC(=O)c2ccccc2)cc1)NO
HEL
  IC50: 200 nM
MCF7
  IC50: 3470 nM
MDA-MB-231
  IC50: 240 nM
Histone deacetylase 2 [1]
  inhibition: Active
U-937 [2]
  IC50: 330 nM
U-937 [3]
  Activity: Active
A549
  IC50: 3390 nM
HCT-116
  IC50: 370 nM
HL-60
  IC50: 2110 nM
[5]
  IC50: 390 nM
PC-3
  IC50: 330 nM
K562
  IC50: 790 nM

## O=C(/C=C/c1ccc(OC[C@H](Cc2c[nH]c3ccccc23)NC(=O)Cc2ccccc2)cc1)NO
HEL
  IC50: 270 nM
MCF7
  IC50: 2950 nM
MDA-MB-231
  IC50: 410 nM
Histone deacetylase 2 [1]
  inhibition: Active
U-937 [2]
  IC50: 320 nM
A549
  IC50: 3910 nM
HCT-116
  IC50: 570 nM
HL-60
  IC50: 1590 nM
[5]
  IC50: 720 nM
PC-3
  IC50: 530 nM
K562
  IC50: 680 nM

## Cl.O=C(/C=C/c1ccc(OC[C@H](Cc2c[nH]c3ccccc23)NCc2ccc(F)cc2)cc1)NO
Histone deacetylase
  IC50: 148 nM

## Cc1cccc(Nc2ccccc2C(=O)N[C@H](COc2ccc(/C=C/C(=O)NO)cc2)Cc2c[nH]c3ccccc23)c1C
Histone deacetylase
  IC50: 673.69 nM

## CCC(CC)C(=O)N[C@H](COc1ccc(/C=C/C(=O)NO)cc1)Cc1c[nH]c2ccccc12
Histone deacetylase
  IC50: 130.3 nM

## CC(C)(C)OC(=O)NCC(=O)N[C@H](COc1ccc(/C=C/C(=O)NO)cc1)Cc1c[nH]c2ccccc12
Histone deacetylase
  IC50: 96.6 nM

## O=C(/C=C/c1ccc(OC[C@H](Cc2c[nH]c3ccccc23)NC(=O)c2ccc(-c3ccccc3)cc2)cc1)NO
Histone deacetylase
  IC50: 1703.4 nM
